For data set [1], the target named is T1, Muscarinic acetylcholine receptor M2 (Homo sapiens, UniProt P08172).
T1 sequence (P08172 whole entry): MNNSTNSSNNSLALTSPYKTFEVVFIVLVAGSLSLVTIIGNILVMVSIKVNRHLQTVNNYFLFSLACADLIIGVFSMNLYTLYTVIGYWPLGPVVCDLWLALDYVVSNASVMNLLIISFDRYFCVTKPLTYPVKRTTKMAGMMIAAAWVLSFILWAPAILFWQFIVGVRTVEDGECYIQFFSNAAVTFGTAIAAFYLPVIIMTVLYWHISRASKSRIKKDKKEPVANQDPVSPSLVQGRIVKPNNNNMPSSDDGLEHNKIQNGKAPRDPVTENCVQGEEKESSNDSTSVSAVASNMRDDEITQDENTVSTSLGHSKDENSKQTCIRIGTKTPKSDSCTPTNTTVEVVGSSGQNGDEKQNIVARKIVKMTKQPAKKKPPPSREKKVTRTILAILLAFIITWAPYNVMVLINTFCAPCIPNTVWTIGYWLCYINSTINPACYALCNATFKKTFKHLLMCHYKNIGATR
As to the kind of experiment: Inhibition of muscarinic M2 receptor.

The test system of data set [2] is Rattus norvegicus. As to the kind of experiment: Antidiabetic activity in genetic Zucker fa/fa rat model assessed as increase in glucose disposal rate at 100 mg/kg, po daily once after 4 weeks by hyperinsulinemic-euglycemic clamp. Type of data set: functional. The procedure, abridged: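 Zucker fa/fa rats, cannulated 5 days beforehand and fasted 8 h, underwent the clamp after 4 weeks of dosing. [3-3H]glucose tracer was primed and infused, then insulin 25 (mU/kg)/min was started. Variable 50% dextrose held blood glucose at 100 mg/dL over 120 min, with tracer specific activity sampled at 110 and 120 min.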

The subject of data set [3] is Mus musculus. Put plainly: Toxicity in diet-induced obesity C57BL/6 mouse model assessed as hematocrit at 100 mg/kg, po daily once for 10 weeks. The class given is organism-based. Set-up: dose 100 mg/kg, route oral. Particulars: in vivo, 1680 h. The procedure, abridged: (§1)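 Male C57BL/6 mice were fed a 60%-fat diet from 9 weeks of age until about 40 g, in groups of 6-10. They were dosed by oral gavage once daily in 2% HPMC + 0.2% DOSS, with 29 at 100 mg/kg and rosiglitazone at 5 mg/kg, alongside vehicle groups on lean and high-fat diet. Fed glucose was read at weeks 2, 4, 6, 8 and 10. Clinical chemistry and hematology were also measured. Analysis by ANOVA.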

For data set [4], the system named is Mus musculus. Put plainly: Antidiabetic activity in ob/ob mouse model assessed as reduction of fasting blood glucose level at 100 mg/kg, po daily once after 1 week relative to control. Type of data set: functional, organism-based. The arrangement: dose 100 mg/kg. The procedure, abridged: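 ob/ob mice received at 6 weeks of age were kept on a 60%-fat diet from at least 1 week before the study. They were sorted by body weight and glucose, then gavaged once daily with 100 mg/kg or vehicle (2% HPMC + 0.2% DOSS). Fasting blood glucose was measured. Analysis by one-way ANOVA with Dunnett's test.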

Data set [5] is described as follows: Terminal half life in C57BL/6 mouse at 100 mg/kg, po or 10 mg/kg, iv. The note with it: in vivo, read-out: beta t1/2 (converted). Type of data set: ADME, organism-based. The method in brief:
(§2)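 Male C57BL/6 mice (18-22 g; 3 per dose group per time point), given 100 mg/kg po as the hydrochloride salt in 2% HPMC + 0.2% DOSS, or 10 mg/kg iv by tail vein in 10% ethanol/40% polyethylene glycol/50% H2O. Plasma was taken at 5, 30, 120 and 360 min after dosing and drug levels were measured.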

A short description of data set [6]: AUC in C57BL/6 mouse at 100 mg/kg, po or 10 mg/kg, iv. Particulars: plasma. The class given is ADME, organism-based. The method in brief:
as §2

The target in data set [7] is T2, NAD-dependent protein deacetylase sirtuin-1 (Homo sapiens) (UniProt Q96EB6).
T2 sequence (whole entry): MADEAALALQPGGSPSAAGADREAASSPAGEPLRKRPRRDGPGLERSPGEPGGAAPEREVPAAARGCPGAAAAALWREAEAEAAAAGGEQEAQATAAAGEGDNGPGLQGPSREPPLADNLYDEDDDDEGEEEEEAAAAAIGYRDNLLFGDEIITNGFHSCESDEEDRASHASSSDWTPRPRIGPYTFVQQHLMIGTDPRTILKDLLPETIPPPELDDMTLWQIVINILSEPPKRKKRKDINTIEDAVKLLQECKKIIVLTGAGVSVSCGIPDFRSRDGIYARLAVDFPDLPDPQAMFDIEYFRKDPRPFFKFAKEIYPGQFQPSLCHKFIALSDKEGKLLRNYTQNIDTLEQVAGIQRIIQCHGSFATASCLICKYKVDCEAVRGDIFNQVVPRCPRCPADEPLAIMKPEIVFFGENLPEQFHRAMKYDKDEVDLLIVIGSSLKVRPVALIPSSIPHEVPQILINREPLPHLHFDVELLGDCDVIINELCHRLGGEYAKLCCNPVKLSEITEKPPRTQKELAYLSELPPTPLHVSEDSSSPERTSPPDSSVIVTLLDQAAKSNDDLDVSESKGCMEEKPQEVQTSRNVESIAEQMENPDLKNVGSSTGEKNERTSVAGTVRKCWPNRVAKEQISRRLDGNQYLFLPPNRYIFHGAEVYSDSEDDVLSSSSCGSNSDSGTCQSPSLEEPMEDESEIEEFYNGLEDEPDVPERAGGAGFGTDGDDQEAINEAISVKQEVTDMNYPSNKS
As to the kind of experiment: Activation of human SIRT1 expressed in Escherichia coli BL21Start assessed as concentration required to increase 50% enzyme activity by mass spectrometry assay. The method in brief: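 Truncated SIRT1 was expressed in E. coli BL21Start (DE3) and purified on Ni2+ chelate. Reaction: 10 nM enzyme, 0.5 µM biotinylated, fluorophore-tagged p53-derived 20-mer acetyl-lysine peptide and 120 µM NAD+, in 50 mM Tris-acetate pH 8 with NaCl, KCl, MgCl2, 5 mM DTT and 0.05% BSA; DMSO vehicle; 25 min at 25 °C. Stopped with formic acid/nicotinamide; acetylated versus deacetylated peptide read by mass spectrometry. EC1.5 is the concentration raising activity by 50%, the mean of three titration curves.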

In data set [8] the test system is Mus musculus. As to the kind of experiment: Antidiabetic activity in diet-induced obesity C57BL/6 mouse model assessed as reduction of plasma insulin level at 100 mg/kg, po daily once after 10 weeks. Type of data set: functional, organism-based. The arrangement: dose 100 mg/kg. The method in brief: as §1
Data set [9] concerns Salmonella typhimurium. As to the kind of experiment: Mutagenic activity in Salmonella Typhimurium TA100 in absence of S9 activation. Particulars: salmonella enterica subsp. enterica serovar typhimurium. The class given is toxicity, organism-based.
Data set [10] has as its system Mus musculus. Put plainly: Antidiabetic activity in diet-induced obesity C57BL/6 mouse model assessed as reduction of plasma insulin level at 100 mg/kg, po daily once after 10 weeks.
In data set [11] the test system is Mus musculus. As to the kind of experiment: Antidiabetic activity in diet-induced obesity C57BL/6 mouse model assessed as reduction of plasma insulin level at 100 mg/kg, po daily once after 2 weeks. Type of data set: functional, organism-based. The arrangement: dose 100 mg/kg. The method in brief:
as §1

Data set [12] deals with Rattus norvegicus. Put plainly: Antidiabetic activity in genetic Zucker fa/fa rat model assessed as reduction of glucose production at 100 mg/kg, po daily once after 3 weeks by pyruvate tolerance test. The class given is functional, organism-based. Set-up: dose 100 mg/kg. The procedure, abridged:
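Male Zucker fa/fa rats, housed singly, were gavaged daily from 7 weeks of age with 100 mg/kg or vehicle (2% HPMC + 0.2% DOSS), 5 per group. Fed tail-vein glucose was taken on day 22. Also on day 22, after an overnight fast, sodium pyruvate 1 g/kg was given ip and glucose was read at 0-90 min.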

Activity calls are given as the source filed them. The calls are words filed in the database; no cut-off is given here.

The IC50 is the concentration at which inhibition is half-maximal. Lower therefore signals greater potency. For orientation: AUC means concentration integrated over time. A lower AUC goes with less exposure.

`O=C(Nc1ccccc1-c1cn2c(CN3CCNCC3)csc2n1)c1cnc2ccccc2n1` came in with a concentration for half-maximal inhibition (IC50) in [1] of 6.28 µM. Moreover, the Activity in data set [2] is 20%; in [3] it was “Active”; in data set [7], 0.16 µM; in data set [9], “Non-toxic”. Also, the result in data set [4], in data set [8], in [10], in [11] and in [12] was Active. In addition, the half-life in data set [5] is 5 h. In data set [6], the AUC is 7900 ng·h/mL.

(Values after ChEMBL document CHEMBL1140923, “Discovery of imidazo[1,2-b]thiazole derivatives as novel SIRT1 activators” (J Med Chem, 2009).)
